SIRT5 block: inhibitors of human sirtuin-5 desuccinylase; Q9NXA8; Purified SirT5, succinyl-peptide AMC, trypsin-coupled fluorescence; inhibition, % at 15 µM; 330,000 compounds, 1.1% hits; in the data active = inhibition above about 15%
FN deposition inh: fibronectin deposition inhibition | AH1F fibroblasts, Alexa488-fibronectin deposition fluorescence, overnight | inhibition, % at 12.6 µM | 350,000 compounds, 0.086% hits | AID 743247;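 active = mean inhibition across replicates of 30% or more, regardless of how many single replicates reach that level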;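 note: positive control wells lacked labelled fibronectin entirely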
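Material: AH1F fibroblast monolayer depositing Alexa488-labelled fibronectin into matrix / Amount: 10000 AH1F cells per well / Signal: fluorescence 485/525 nm / Medium: DMEM, 2% serum / Compound: single dose, pinned / Incubation: 1 h cell adhesion before compound, then overnight fibronectin incubation / Reagent: Alexa488-FN, 24 nM final / Read-out: inhibition of fibronectin deposition signal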
PGC1a acetyl inh: lowers PGC1a acetylation signal in U2OS cells; AlphaScreen anti-acetyl-lysine; with virally co-expressed GCN5 acetyltransferase; 350,000 compounds, 0.17% hits; AID 651687; inhibition, % at 15.6 µM;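 active = every replicate shows inhibition of at least 40%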;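 note: 0% = neutral control wells and 100% = positive control wells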
FGF22 binding-1: FGF22 (human) thermal shift binding; 340,000 compounds, 1.5% hits; recombinant FGF22 thermal shift, SYPRO orange fluorescence; percent of sucrose octasulfate shift, DMSO zero; activity (Tm shift, normalised), % at 9.99 µM; Q9HCT0;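 active = mean Tm shift, scaled 0 neutral to 100 positive control, at about 1.3% or above, every replicate too, limit read from the data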
ERAP1 inh: inhibitors of human ERAP1 aminopeptidase. Q9NZ08. recombinant ERAP1, Leu-AMC fluorescence, 60 min. inhibition, % at 10.7 µM. 340,000 compounds, 0.15% hits;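 active = mean replicate inhibition of at least 30%, or all replicates individually reaching that 30% level; inactive = mean below 30% and not every replicate reaching it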;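 note: 0% = neutral control wells and 100% = L-leucinethiol positive control wells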
Target sequence (Q9NZ08 whole entry, looked up): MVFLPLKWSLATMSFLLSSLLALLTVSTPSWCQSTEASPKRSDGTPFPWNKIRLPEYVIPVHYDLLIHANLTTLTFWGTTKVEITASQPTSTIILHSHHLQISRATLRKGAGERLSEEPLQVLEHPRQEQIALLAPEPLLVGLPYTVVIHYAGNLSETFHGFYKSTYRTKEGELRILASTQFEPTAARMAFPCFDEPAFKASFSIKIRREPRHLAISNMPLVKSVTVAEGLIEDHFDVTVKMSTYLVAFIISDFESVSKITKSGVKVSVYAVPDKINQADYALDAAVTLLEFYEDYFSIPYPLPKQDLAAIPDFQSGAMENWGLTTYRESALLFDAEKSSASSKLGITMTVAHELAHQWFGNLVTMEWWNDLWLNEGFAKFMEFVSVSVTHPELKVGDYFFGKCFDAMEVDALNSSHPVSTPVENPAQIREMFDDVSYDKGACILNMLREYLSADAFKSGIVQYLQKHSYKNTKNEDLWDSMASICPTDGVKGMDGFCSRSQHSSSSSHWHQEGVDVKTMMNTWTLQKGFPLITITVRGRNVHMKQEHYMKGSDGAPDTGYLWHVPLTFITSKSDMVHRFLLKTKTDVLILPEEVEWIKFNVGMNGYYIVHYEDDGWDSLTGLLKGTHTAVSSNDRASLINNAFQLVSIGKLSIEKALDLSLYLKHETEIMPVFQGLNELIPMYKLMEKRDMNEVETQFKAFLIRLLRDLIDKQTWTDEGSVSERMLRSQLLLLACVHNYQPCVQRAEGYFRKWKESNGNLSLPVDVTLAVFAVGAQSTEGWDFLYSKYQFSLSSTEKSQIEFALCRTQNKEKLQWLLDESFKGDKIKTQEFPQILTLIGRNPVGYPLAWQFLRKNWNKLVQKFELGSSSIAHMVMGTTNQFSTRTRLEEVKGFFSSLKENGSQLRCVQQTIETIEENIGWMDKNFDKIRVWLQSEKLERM
FGF22 binding-2: binders of human FGF22 by thermal shift | shares compounds with FGF22 binding-1 | recombinant FGF22 thermal shift, SYPRO orange fluorescence | thermal shift activity, °C (ΔTm) at 38 µM | 1,000 compounds, 2% hits;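 active = fitted rise in melting shift crosses a set limit at or below the top valid dose tested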
TSA no protein: shows thermal shift signal without protein, FGF22 counter-screen | shares compounds with FGF22 binding-1 | compound-only SYPRO orange thermal shift counter-screen, no protein | AC50, µM (highest dose often 38 µM) | 1,000 compounds, 2% hits | AID 743019;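 active = rising signal whose fitted curve reaches the 0.54 level within the top valid dose, showing a melting point, actives reach about 13 µM in these data; inactive = the rest, including activity in the opposite direction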; note: value is where the raw curve crosses a fixed level and not half-maximal
* = called active by the depositor; i = inactive; nt = no result shown; ! = not active in a repeat; [ ] = remark or other dose. Most compounds without a hit are left out; they make up all but 2.2% or so of the library.

SMILES	SIRT5 block	FN deposition inh	PGC1a acetyl inh	FGF22 binding-1	ERAP1 inh	FGF22 binding-2	TSA no protein
CCN1C(=O)c2cccc3c(S(=O)(=O)Nc4ccc(O)c(C(=O)O)c4)ccc1c23	5	3	nt	8.4*	2	0.045	i
CCCc1nc(N)sc1C(=O)OCC	nt	nt	19	nt	nt	nt	nt
c1ccn(-c2ccc(-c3ccn[nH]3)cc2)c1	2	-1	nt	0	3	nt	nt
CO[C@@H](CN(C)S(=O)(=O)c1ccc(Cl)cc1)[C@@H](C)CN([C@H](C)CO)S(=O)(=O)c1cccc(Cl)c1	1	8	-29	1.4*	-5	-0.21	i
NC1=C(Cl)C(=O)c2ccc(S(N)(=O)=O)cc2C1=O	2	31*	nt	0	4	nt	nt
CCOC(=O)c1cnc2c(cnn2C)c1Cl	0	nt	2	43*	3	nt	nt
c1ccc2[nH]c(SCc3cn4cccnc4n3)nc2c1	nt	31*	nt	nt	nt	nt	nt
CC(=O)N(C)C[C@@H]1Oc2ncc(C#CC(C)(C)O)cc2C(=O)N([C@@H](C)CO)C[C@H]1C	-3	-10	-1	1.6*	2	-0.045	i
COc1ccccc1C#Cc1ccc2c(c1)[C@H]1[C@H](CCN1C(=O)c1cccc(F)c1)[C@H](CO)N2	-29	0	-6	0	-1	nt	nt
O=C(NCC[C@H]1CC[C@@H](NC(=O)C2CCOCC2)[C@H](CO)O1)Nc1ccc(Cl)cc1	-2	nt	-6	1.7*	2	-0.092[42 µM]	i
C=C1[C@@H](O)[C@H](Cc2ccccc2)N(Cc2ccccc2Br)S1(=O)=O	nt	4	nt	1.4*	-3	0.12	i
CC(C)c1cn(CC[C@H]2CC[C@@H](NC(=O)C3CC3)[C@H](CO)O2)nn1	4	0	7	0	-2	nt	nt
CCCCC(=O)Nc1nnc(SCC(=O)Nc2ccc(OC)cc2)s1	-2	nt	-3	0	2	nt	nt
Cc1ccc(S(=O)(=O)N2C[C@]3(O)C[C@@H]4C(=O)N(c5ccccc5)C(=O)[C@@H]4C[C@]3(OC(=O)NCC3CCCCC3)C2)cc1	1	-3	1	3.2*	-1	0.05	i
COc1ccccc1-c1cnc2c(c1)C(=O)N([C@@H](C)CO)C[C@H](C)[C@H](CN(C)C(=O)c1cccnc1)O2	-3	nt	26	1.9*	0	0.27	i
CC(C)Oc1ccc(C(=O)NC2CCN(Cc3ccccc3)CC2)cc1	1	-9	2	6.6*	-1	0.047	i
C[C@@H]1CN([C@@H](C)CO)C(=O)Cc2cc(NS(=O)(=O)c3ccc(F)cc3)ccc2O[C@H]1CN(C)S(=O)(=O)c1ccc(F)cc1	6	nt	-6	-1	0	nt	nt
CCCN(C)C[C@H]1Oc2cc(C#Cc3ccc(F)cc3)ccc2S(=O)(=O)N([C@H](C)CO)C[C@@H]1C	15*!	-6	0	1.7*!	-2	-0.19	i
C[C@H](CO)N1C[C@H](C)[C@@H](CN(C)C)Oc2ncc(-c3cccnc3)cc2C1=O	8	nt	1	1.7*	-2	0.075[42 µM]	i
CCOc1cc(N2CCOCC2)c(OCC)cc1NC(=O)C(C)C	1	-15	-5	0	-1	nt	nt
CCCN(C)C[C@H]1Oc2cc(-c3ccncc3)ccc2S(=O)(=O)N([C@H](C)CO)C[C@H]1C	17*	-11	-9	2.1*	-1	-0.062	i
C[C@@H]1CCCCO[C@@H](CN(C)S(=O)(=O)c2ccccc2)[C@@H](C)CN([C@H](C)CO)C(=O)c2cc(NC(=O)c3ccncc3)ccc2O1	3	3	8	0	-1	nt	nt
COc1ccc(NC(=O)/C=C/C(=O)O)c([N+](=O)[O-])c1	1	2	0	2.2*	2	-0.14	i
O=C(N/N=C/c1ccc(Br)s1)c1ccncc1	-4	-3	nt	0	2	nt	nt
C[C@H]1CN([C@@H](C)CO)S(=O)(=O)c2ccc(C#CC3CC3)cc2O[C@H]1CN(C)C(=O)Cc1ccncc1	1	-2	-10	0	-2	nt	nt

Bioassay records: PubChem, Broad Institute
